Source: ChEMBL document CHEMBL3779809, “Bioactive Enmein-Type ent-Kaurane Diterpenoids from Isodon phyllostachys” (J Nat Prod, 2016)
pIC50: −log10 of the molar value. The source made the active and inactive calls. The calls are words filed in the database; no cut-off is given here.

Assays:
MCF7 [1] = assay: Cytotoxicity against human MCF7 cells assessed growth inhibition at 40 uM after 48 hrs by MTS assay relative to control; type: functional
In short: (§1)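 Cultured in RPMI-1640 or DMEM with 10% FBS at 37 °C under 5% CO2. Cells seeded, given 12 h at 37 °C, then treated with compound at 40 μM for 48 h. Growth inhibition measured by MTS assay (formazan colorimetry).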

HL-60 = assay: Cytotoxicity against human HL60 cells assessed growth inhibition at 40 uM after 48 hrs by MTS assay relative to control; type: functional; in short: as §1
[2] = Cytotoxicity against human HL60 cells assessed as cell viability after 48 hrs by MTS assay; type: functional, cell-based; conditions: HL-60, 48 h
In short: (§2)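 Cells grown in RPMI-1640 or DMEM with 10% FBS at 37 °C, 5% CO2. Seeded, incubated 12 h, then exposed to a range of concentrations in triplicate for 48 h. Viability read by MTS reduction to formazan. IC50 calculated by Reed and Muench method; cis-platin positive control.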

SW480 [3] = assay: Cytotoxicity against human SW480 cells assessed as cell viability after 48 hrs by MTS assay; type: functional, cell-based; conditions: SW480, 48 h; in short: as §2
SMMC-7721 = assay: Cytotoxicity against human SMMC7721 cells assessed growth inhibition at 40 uM after 48 hrs by MTS assay relative to control; type: functional; in short: as §1
[4] = Cytotoxicity against human SMMC7721 cells assessed as cell viability after 48 hrs by MTS assay; type: functional, cell-based; conditions: SMMC-7721, 48 h; in short: as §2
SW480 [5] = assay: Cytotoxicity against human SW480 cells assessed growth inhibition at 40 uM after 48 hrs by MTS assay relative to control; type: functional; in short: as §1
A549 [6] = assay: Cytotoxicity against human A549 cells assessed as cell viability after 48 hrs by MTS assay; type: functional, cell-based; conditions: A549, 48 h; in short: as §2
A549 [7] = assay: Cytotoxicity against human A549 cells assessed growth inhibition at 40 uM after 48 hrs by MTS assay relative to control; type: functional; in short: as §1
MCF7 [8] = assay: Cytotoxicity against human MCF7 cells assessed as cell viability after 48 hrs by MTS assay; type: functional, cell-based; conditions: MCF7, 48 h; in short: as §2

Structure (SMILES) | growth inhibition (GI) (MCF7 [1]) | growth inhibition (GI) (HL-60) | pIC50 [2] | pIC50 (SW480 [3]) | growth inhibition (GI) (SMMC-7721) | pIC50 [4] | growth inhibition (GI) (SW480 [5]) | pIC50 (A549 [6]) | growth inhibition (GI) (A549 [7]) | pIC50 (MCF7 [8])
C[C@H]1C(=O)[C@]23C[C@@H]1CC[C@H]2C12CO[C@@H](O)[C@@H]1C(C)(C)CC[C@@H]2OC3=O (stereo not given in full) | inactive | inactive | < 4.40 | < 4.40 | inactive | < 4.40 | inactive | < 4.40 | inactive | < 4.40
C[C@@H]1C(=O)[C@]23C[C@@H]1CC[C@H]2C12CO[C@@H](O)[C@@H]1C(C)(C)CC[C@@H]2OC3=O (stereo not given in full) | inactive | inactive | < 4.40 | < 4.40 | inactive | < 4.40 | inactive | < 4.40 | inactive | < 4.40
C=C1[C@H]2CC[C@@H]3[C@](C2)(C(=O)O[C@H]2C[C@@H]4OC5O[C@@H](O)[C@H](C4(C)C)[C@@]523)[C@@H]1O | inactive | inactive | < 4.40 | < 4.40 | inactive | < 4.40 | inactive | < 4.40 | inactive | < 4.40
COC[C@H]1C(=O)[C@]23C[C@@H]1C[C@@H](O)[C@H]2C12CO[C@@H](O)[C@@H]1C(C)(C)CC[C@@H]2OC3=O (stereo not given in full) | inactive | inactive | < 4.40 | < 4.40 | inactive | < 4.40 | inactive | < 4.40 | inactive | < 4.40
C=C1[C@H]2C[C@@H](O)[C@H]3C45CO[C@@H]6OC[C@](C)(CC[C@@H]4OC(=O)[C@]3(C2)[C@@H]1O)[C@@H]65 (stereo not given in full) | inactive | inactive | < 4.40 | < 4.40 | inactive | < 4.40 | inactive | < 4.40 | inactive | < 4.40
C[C@]12CC[C@@H]3OC(=O)[C@@]45C[C@H](C[C@@H](O)[C@@H]4[C@]34CO[C@H](OC1)[C@H]24)[C@@]1(CCC2=C(O1)[C@]13C[C@@H]2C[C@@H](O)[C@@H]1[C@]12CO[C@@H]4OC[C@](C)(CC[C@@H]1OC3=O)[C@@H]42)C5=O | inactive | inactive | < 4.40 | < 4.40 | inactive | < 4.40 | inactive | < 4.40 | inactive | < 4.40
C=C1C(=O)[C@]23C[C@@H]1C[C@@H](O)[C@H]2C12CO[C@@H](O)[C@@H]1C(C)(C)[C@@H](O)C[C@@H]2OC3=O (stereo not given in full) | inactive | inactive | < 4.40 | < 4.40 | inactive | < 4.40 | inactive | < 4.40 | inactive | < 4.40
C[C@H]1C(=O)[C@]23C[C@@H]1C[C@@H](O)[C@H]2C12CO[C@@H](O)[C@@H]1C(C)(C)CC[C@@H]2OC3=O (stereo not given in full) | inactive | inactive | < 4.40 | < 4.40 | inactive | < 4.40 | inactive | < 4.40 | inactive | < 4.40
CO[C@H]1O[C@@H](O)[C@@H]2C(C)(C)CC[C@@H]3OC(=O)[C@@]45C[C@H](CC[C@H]4C132)[C@@H](C)C5=O (stereo not given in full) | inactive | inactive | < 4.40 | < 4.40 | inactive | < 4.40 | inactive | < 4.40 | inactive | < 4.40
CO[C@@H]1OC(O)C23[C@H](CCC(C)(C)[C@@H]12)OC(=O)[C@@]12C[C@H](CC[C@@H]31)[C@@H](C)C2=O (stereo not given in full) | inactive | inactive | < 4.40 | < 4.40 | inactive | < 4.40 | inactive | < 4.40 | inactive | < 4.40
C=C1C(=O)[C@]23C[C@@H]1C[C@@H](O)[C@H]2C12C(O)O[C@@H]4OC(O)[C@](C)(CC[C@@H]1OC3=O)[C@@H]42 (stereo not given in full) | inactive | inactive | < 4.40 | < 4.40 | inactive | < 4.40 | inactive | < 4.40 | inactive | < 4.40
C[C@H]1C(=O)[C@]23C[C@@H]1CC[C@H]2C12C(O)O[C@@H](O)[C@@H]1C(C)(C)CC[C@@H]2OC3=O (stereo not given in full) | inactive | inactive | < 4.40 | < 4.40 | inactive | < 4.40 | inactive | < 4.40 | inactive | < 4.40
CC1(C)[C@@H]2C[C@@H]3OC(=O)[C@@]45C[C@H](CC[C@H]4[C@]34C(O[C@@H](O)[C@H]14)O2)[C@](C)(O)C5=O | inactive | inactive | < 4.40 | < 4.40 | inactive | < 4.40 | inactive | < 4.40 | inactive | < 4.40
C=C1[C@H]2CC[C@H]3C45C(O)O[C@@H](OC)[C@@H]4C(C)(C)CC[C@@H]5OC(=O)[C@]3(C2)[C@@H]1O (stereo not given in full) | inactive | inactive | < 4.40 | < 4.40 | inactive | < 4.40 | inactive | < 4.40 | inactive | < 4.40
C[C@H]1C(=O)[C@]23C[C@@H]1CC[C@H]2C12CO[C@@H](O)[C@@H]1C(C)(C)[C@@H](O)C[C@@H]2OC3=O (stereo not given in full) | inactive | inactive | < 4.40 | < 4.40 | inactive | < 4.40 | inactive | < 4.40 | inactive | < 4.40
C[C@H]1C(=O)[C@]23C[C@@H]1CC[C@H]2C12[C@H](CCC(C)(C)[C@H]1CO[C@@H]2O)OC3=O (stereo not given in full) | inactive | inactive | < 4.40 | < 4.40 | inactive | < 4.40 | inactive | < 4.40 | inactive | < 4.40
C[C@H]1C(=O)[C@]23C[C@@H]1CC[C@H]2C12[C@H](O)OC[C@@H]1C(C)(C)CC[C@@H]2OC3=O (stereo not given in full) | inactive | inactive | < 4.40 | < 4.40 | inactive | < 4.40 | inactive | < 4.40 | inactive | < 4.40
CO[C@@H]1O[C@@H](O)[C@@H]2C(C)(C)CC[C@@H]3OC(=O)[C@@]45C[C@H](CC[C@H]4C132)[C@@H](C)C5=O (stereo not given in full) | inactive | inactive | < 4.40 | < 4.40 | inactive | < 4.40 | inactive | < 4.40 | inactive | < 4.40
COC[C@@H]1C(=O)[C@]23C[C@@H]1C[C@@H](O)[C@H]2C12CO[C@@H](O)[C@@H]1C(C)(C)CC[C@@H]2OC3=O (stereo not given in full) | inactive | inactive | < 4.40 | < 4.40 | inactive | < 4.40 | inactive | < 4.40 | inactive | < 4.40
